Residues, ends and D or L forms follow the SMILES beside them. *: point of attachment. Cbz = O=C(OCc1ccccc1)*
Experiments:
Mus musculus = organism: Mus musculus; assay: Cytotoxicity against mouse RAW264.7 cells assessed as decrease in cell viability by MTT assay; assay type: toxicity, cell-based
Method in brief: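 Viability measured by MTT, run alongside the LPS/NO assay in the same RAW264.7 cultures: 2 × 10^5 cells/well in RPMI-1640, 24 h preincubation, compound serial dilutions up to 100 μM, then LPS (1 μg/mL) for 18 h. Absorbance read at 595 nm.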

[1] = Antiinflammatory activity in mouse RAW264.7 cells assessed as inhibition of LPS-induced nitric oxide production after 18 hrs by Griess assay; assay type: functional, cell-based; details: RAW264.7, 18 h
Method in brief: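 RAW264.7 cells seeded at 2 × 10^5 cells/well in RPMI-1640 and preincubated 24 h. Compounds added as serial dilutions from a top concentration of 100 μM, then LPS (1 μg/mL) stimulation for 18 h. Supernatant nitrite measured with Griess reagent after 5 min incubation, absorbance at 550 nm; proteasome inhibitor MG-132 used as positive control.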

Structure (SMILES) | IC50 [1] | Activity (Mus musculus)
CC(=O)O[C@@H]1[C@H]2[C@@H](OC(=O)c3ccccc3)[C@@H](C)C[C@]2(O)[C@H](OC(C)=O)[C@@]2(C)[C@@H]3CC(C)(C)C(=O)[C@]3(OC(C)=O)C[C@@]12C | 29.9 µM | Non-Toxic
CC(=O)O[C@@H]1[C@H]2[C@@H](OC(=O)c3ccccc3)[C@@H](C)C[C@]2(O)[C@H](OC(C)=O)[C@@]2(C)[C@@H]3CC(C)(C)C(=O)[C@@H]3C[C@@]12C | 33.7 µM | Non-Toxic
CC(=O)O[C@@H]1[C@H]2[C@@H](OC(=O)c3ccccc3)[C@@H](C)C[C@]2(O)[C@H](OC(C)=O)[C@@]2(C)[C@@H]3C[C@@](C)(OC(C)=O)CC(=O)[C@]3(OC(C)=O)C[C@@]12C | 47.5 µM | Non-Toxic
CC(=O)OC[C@@]12C[C@@]3(OC(C)=O)C(=O)C(C)(C)C[C@H]3[C@]1(C)[C@@H](OC(C)=O)[C@@]1(O)C[C@H](C)[C@H](OC(=O)c3ccccc3)[C@@H]1[C@H]2OC(C)=O | > 50 µM | Non-Toxic
CC(=O)O[C@@H]1[C@H]2[C@@H](OC(=O)c3ccccc3)[C@@H](C)C[C@]2(O)C(=O)[C@@]2(C)[C@@H]3CC(C)(C)C(=O)[C@@H]3C[C@@]12C | 38.3 µM | Non-Toxic
CC(=O)O[C@@H]1[C@H]2[C@@H](OC(=O)c3ccccc3)[C@@H](C)C[C@]2(O)[C@H](OC(C)=O)[C@@]2(C)[C@@H]3CC(C)(C)C(=O)[C@]3(O)C[C@@]12C | 43.2 µM | Non-Toxic
CC(=O)O[C@@H]1[C@H]2[C@@H](OC(=O)c3ccccc3)[C@@H](C)C[C@]2(O)[C@H](OC(C)=O)[C@@]2(C)[C@@H]3CC(C)=CC(=O)[C@]3(OC(C)=O)C[C@@]12C | 36.6 µM | Non-Toxic
CC(=O)OC[C@@]12C[C@@]3(OC(C)=O)C(=O)C=C(C)C[C@H]3[C@]1(C)[C@@H](OC(C)=O)[C@@]1(O)C[C@H](C)[C@H](OC(=O)c3ccccc3)[C@@H]1[C@H]2OC(C)=O | > 50 µM | Non-Toxic
CC(C)C[C@@H](C=O)NC(=O)[C@H](CC(C)C)NC(=O)[C@H](CC(C)C)NC(=O)OCc1ccccc1 [MG-132] (Cbz-Leu-Leu-Leu-aldehyde) | 0.18 µM | –

Second part, led by results:

IC50 [1] | Structure (SMILES) | Activity (Mus musculus)
> 50 µM | CC(=O)O[C@@H]1[C@H]2[C@@H](OC(=O)c3ccccc3)[C@@H](C)C[C@]2(O)[C@H](OC(C)=O)[C@@]2(C)[C@@H]3C[C@@](C)(O)C[C@H](O)[C@]3(OC(C)=O)C[C@@]12C | Non-Toxic
> 50 µM | CC(=O)O[C@H]1C[C@](C)(O)C[C@@H]2[C@@]1(OC(C)=O)C[C@@]1(C)[C@H](OC(C)=O)[C@H]3[C@@H](O)[C@@H](C)C[C@]3(O)[C@H](OC(C)=O)[C@@]21C | Non-Toxic
> 50 µM | CC(=O)O[C@H]1C[C@](C)(O)C[C@@H]2[C@@]1(O)C[C@@]1(C)[C@H](OC(C)=O)[C@H]3[C@@H](OC(=O)c4ccccc4)[C@@H](C)C[C@]3(O)[C@H](OC(C)=O)[C@@]21C | Non-Toxic
> 50 µM | CC(=O)O[C@@H]1[C@H]2[C@@H](OC(=O)c3ccccc3)[C@@H](C)C[C@]2(O)[C@H](OC(C)=O)[C@@]2(C)[C@@H]3C[C@@](C)(OC(C)=O)C[C@H](O)[C@]3(OC(C)=O)C[C@@]12C | Non-Toxic
37.1 µM | CC(=O)O[C@H]1C[C@](C)(OC(C)=O)C[C@@H]2[C@@]1(OC(C)=O)C[C@@]1(C)[C@H](OC(C)=O)[C@H]3[C@@H](OC(=O)c4ccccc4)[C@@H](C)C[C@]3(O)[C@H](OC(C)=O)[C@@]21C | Non-Toxic
> 50 µM | CC(=O)O[C@@H]1[C@H]2[C@@H](OC(=O)c3ccccc3)[C@@H](C)C[C@]2(O)[C@H](OC(C)=O)[C@@]2(C)[C@@H]3C[C@@](C)(O)CC(=O)[C@]3(OC(C)=O)C[C@@]12C | Non-Toxic
> 50 µM | CC(=O)O[C@H]1C[C@](C)(O)C[C@@H]2[C@@]1(OC(C)=O)C[C@@]1(C)[C@H](OC(C)=O)[C@H]3[C@@H](OC(=O)c4ccccc4)[C@@H](C)C[C@]3(O)[C@H](OC(C)=O)[C@@]21C | Non-Toxic
> 50 µM | CC(=O)O[C@H]1C[C@](C)(O)C[C@@H]2[C@@]1(OC(C)=O)C[C@@]1(C)[C@H](OC(C)=O)[C@H]3[C@@H](OC(=O)c4ccccc4)[C@@H](C)[C@@H](OC(C)=O)[C@]3(O)[C@H](OC(C)=O)[C@@]21C | Non-Toxic
> 50 µM | CC(=O)O[C@@H]1[C@H]2[C@@H](OC(=O)c3ccccc3)[C@@H](C)C[C@]2(O)[C@H](OC(C)=O)[C@@]2(C)[C@@H]3C[C@](C)(O)CC(=O)[C@]3(OC(C)=O)C[C@@]12C | Non-Toxic
